Most compounds without a hit are left out; they make up all but 2.8% or so of the library.
Arbovirus inh = arbovirus infection inhibition | arbovirus infection cell-based antiviral screen | inhibition, % at 10 µM | 200,000 compounds, 0.37% hits | AID 1251; in the data active = inhibition above about 30%
Bim-Mcl-1 = disrupts Bim peptide binding to human Mcl-1 | 190,000 compounds, 0.1% hits | Q07820 | Bead-based flow cytometry, Bim peptide-Mcl-1 binding | inhibition, % at 10 µM; in the data active = inhibition above about 40%;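 note: 0% = no compound tracer wells and 100% = peptide blocker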
Target sequence (Q07820 whole entry, looked up): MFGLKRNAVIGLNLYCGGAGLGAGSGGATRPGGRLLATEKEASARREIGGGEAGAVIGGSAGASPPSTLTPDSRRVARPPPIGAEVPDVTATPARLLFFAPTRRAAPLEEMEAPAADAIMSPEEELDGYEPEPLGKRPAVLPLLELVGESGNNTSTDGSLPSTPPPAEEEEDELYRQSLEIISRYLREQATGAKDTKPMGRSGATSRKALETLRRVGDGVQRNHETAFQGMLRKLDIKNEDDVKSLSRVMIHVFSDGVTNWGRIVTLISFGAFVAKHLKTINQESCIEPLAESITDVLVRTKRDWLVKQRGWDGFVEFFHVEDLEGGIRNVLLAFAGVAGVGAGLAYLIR
Calb biofilm kill = mixtures killing C. albicans biofilm; AID 1242; inhibition, % at 7.6 µM; 120,000 compounds, 0.02% hits; C. albicans biofilm persisters + clotrimazole, fluorescence viability; primary screen in compound mixtures of four per well;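 note: compounds exposed to preformed 24 h biofilms for 48 h; 0% = untreated biofilm control and 100% = clotrimazole plus chlorhexidine kill blank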
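Incubation: 24 h biofilm formation, then 48 h compound exposure, 37 °C | Material: C. albicans biofilms | Buffer or medium: RPMI/MOPS medium, pH 7.0 | Measured by: 2-h Alamar Blue fluorescence, 535/590 nm excitation/emission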
Mcl1-Bid inh = Mcl-1/Bid interaction inhibition. Q07820. TR-FRET Mcl-1/Bid-Dy647 peptide binding, 1536-well. inhibition, % at 21.7 µM. 220,000 compounds, 0.97% hits. AID 1021;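 active = compounds that cut the binding signal by more than half at the single screening dose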;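 note: His-tagged Mcl-1 with europium anti-His antibody binding Bid BH3 peptide; 0% = Mcl-1 plus peptide wells and 100% = peptide-only wells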
m-calpain inh = inhibitors of pig calpain II; purified calpain II, fluorogenic peptide substrate, 30 min; inhibition, % at 16 µM; 220,000 compounds, 0.37% hits; AID 1236;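 active = inhibition above about 50%, limit read from the data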
Mcl1-Noxa inh = Mcl-1/Noxa interaction inhibition; Q07820; TR-FRET Mcl-1/Noxa peptide binding, 2 h; inhibition, % at 21.7 µM; 220,000 compounds, 1.5% hits;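 active = compounds that cut the protein-peptide binding signal by more than 50% relative to plate controls in a single-dose test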;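 note: His-tagged Mcl-1 with rhodamine Noxa BH3 peptide and terbium anti-His antibody; 0% = Mcl-1 plus Noxa peptide wells and 100% = peptide-only wells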
* = called active by the depositor; . = not tested or not shown.

SMILES | Arbovirus inh | Bim-Mcl-1 | Calb biofilm kill | Mcl1-Bid inh | m-calpain inh | Mcl1-Noxa inh
Cc1[nH]c2ccccc2c1/C=N/NC(=S)NCc1ccccc1 | -27 | -3 | 17 | -46 | 64* | 6
C=CCN(CC=C)C(=S)NC(=O)c1ccc(C)c(Br)c1 | -21 | -2 | 17 | -49 | 6 | -36
CCN(CC)c1ccc(NC(=O)Cn2c(C(C)NC(=O)c3ccc(C)cc3)nc3ccccc32)cc1 (stereo not drawn) | -2 | 4 | 7 | 90* | 26 | 32
O=[N+]([O-])c1cccc(-c2nnc(-c3ccc4c(c3)OCO4)o2)c1 | 4 | 1 | 12 | 60* | -5 | 62*
CCN(CC)c1ccc(/C=C2/C(=O)c3ccc(C(=O)O)cc3C2=O)cc1 | 0 | . | 16 | -92 | -2 | 58*
COc1ccc2c(-c3cc4ccc(OCc5ccc(F)cc5)cc4oc3=O)cc(=O)oc2c1 | -10 | 0 | 23 | 56* | 0 | -2
Nc1nn2c(C(F)(F)F)cc(=O)[nH]c2c1N=Nc1cccc(F)c1 | 16 | 1 | 13 | -30 | 31 | -5
COc1ccc(CN(C)CC(=O)NC(C)c2ccccc2)c(OC)c1 (stereo not drawn) | -3 | 3 | 11 | 56* | 18 | -24
N#Cc1c(C#N)c(O)c2ccccc2c1O | . | . | 10 | -201 | -60 | 32
CCOc1cccc(CNCCO)c1OCc1ccc(Cl)cc1Cl | -13 | -6 | 19 | 72* | 12 | 29
COC(=O)c1c(S(C)(=O)=O)nc(-c2ccccc2)[nH]c1=O | 2 | 0 | 16 | 18 | -7 | 28
O=C(CSc1ccsc1[N+](=O)[O-])N1CCCCCC1 | 0 | -2 | 5 | -18 | -16 | 19
CCOc1nsc(OCC)n1 | . | . | 16 | -4 | -3 | 59*
COC(=O)[C@@H]1C(c2c(OC)cc(OC)cc2OC)=NO[C@H]1C(=O)OC | 7 | -23 | -12 | -21 | 8 | 1
O=C(CNC(=O)c1ccc([N+](=O)[O-])cc1)N/N=C\c1ccc(OC(=O)c2ccccc2)cc1 | 0 | 19 | . | 75* | -2 | 42
O=C(O/N=C1\CCS(=O)(=O)c2sccc21)c1ccc(F)cc1 | -3 | 0 | 5 | -27 | 60* | -12
Oc1[nH]c2ccccc2c1N=Nc1ncnc2c1oc1ccccc12 | . | . | 11 | 10 | -9 | 65*
CN(C)c1ccc(N=C/C=C2/N(C)c3ccccc3C2(C)C)cc1 | -24 | -11 | 23 | -69 | 32 | 64*
COc1ccc(CNC(=O)c2ccc(-c3ccccc3)cc2)cc1OC | 0 | -6 | 12 | -17 | -10 | -3
OCCOCCN1CCN(C(=S)Nc2ccccc2)CC1 | 16 | 0 | 17 | -37 | -14 | 6
Nc1nc(N)c(N=Nc2ccc(C(=O)O)cc2)c(N)n1 | . | . | 18 | -6 | 17 | 6
Fc1cccc2sc(Nc3nc4cc5c(cc4s3)OCO5)nc12 | 9 | -3 | 7 | -11 | -132 | -15
O=C(CSc1ccsc1[N+](=O)[O-])N1CCN(c2ccccc2)CC1 | 1 | -5 | 23 | 5 | -53 | 65*
O=C1/C(=C\c2ccco2)NC(=S)N1c1ccccc1 | 3 | 3 | 4 | -31 | -52 | 58*
CS(=O)(=O)NCCCCCCNS(C)(=O)=O | 18 | 0 | 16 | -9 | -9 | -4
SMILES | Arbovirus inh | Bim-Mcl-1 | Calb biofilm kill | Mcl1-Bid inh | m-calpain inh | Mcl1-Noxa inh
O=C(Nc1ccc2ccccc2c1)C(=O)C1C(=O)Nc2ccccc21 (stereo not drawn) | . | . | 12 | -57 | 51* | -58
N/C(=N/OC(=O)c1ccccc1Cl)c1ncc([N+](=O)[O-])s1 | . | . | 14 | -2 | -39 | -16
CCOC(=O)Cc1csc(NC(=O)CSc2nc(-c3ccccc3)c(C#N)c(=O)[nH]2)n1 | 4 | -1 | 18 | -3 | -2 | 23
N=C1CCC(=N)c2c1c(O)c1ccccc1c2O | . | . | -10 | -15 | 24 | 76*
O=C(/C=C/Nc1ccc([N+](=O)[O-])cc1)c1ccc(Br)cc1 | -16 | 0 | 14 | 15 | -21 | 53*
COC(=O)c1ccccc1NC(=S)N(Cc1ccc2c(c1)OCO2)Cc1cc2cccc(C)c2[nH]c1=O | 15 | -9 | 9 | -24 | -18 | -2
CCOc1cccc2cc(C(N)=O)c(=N)oc12 | . | . | 15 | -13 | -6 | 3
Nc1cccc(Oc2ccc3c(c2)C(=O)N(CC2CCCO2)C3=O)c1 (stereo not drawn) | . | . | -5 | -21 | 22 | -19
O=C(NNc1ccc(Cl)nn1)c1ccc(Cl)cc1 | -2 | -12 | 17 | -44 | 19 | -2
O=C(Nc1ccc(NC(=O)c2ccccn2)cc1)C(=O)Nc1ccc2c(c1)OCCO2 | -3 | 0 | 17 | 34 | -1 | 54*
Cc1cc([N+](=O)[O-])c(C)cc1-c1ccc(/C=N/NC(=O)Cn2nnnc2N)o1 | 6 | 1 | 10 | 53* | -19 | 55*
CCOC(=O)N1CCC(N(CCN(C)C)C(=S)Nc2cc(Cl)ccc2C)CC1 | 8 | -4 | 16 | -54 | -20 | -5
O=C(NCC1CCCO1)c1ccc(CSCc2cccc(F)c2)o1 (stereo not drawn) | -2 | -2 | 17 | 89* | -39 | 7
O=C(Nc1ccccc1SCC1CSc2nc3ccccc3c(=O)n21)c1ccccc1 (stereo not drawn) | 4 | 0 | . | -10 | -45 | -10
COc1ccc(CCNC(=O)c2ccc(-c3ccc([N+](=O)[O-])cc3)o2)cc1OC | 4 | 0 | 11 | 19 | 12 | 32
COc1ccc(NC(=O)CSc2ccc3c4c(cccc24)C(=O)c2ccccc2-3)cc1 | -15 | -2 | . | 45 | -57 | 18
O=C(Cc1cc(=O)[nH]c(=O)[nH]1)NCc1ccccc1 | 4 | -2 | 7 | -9 | -22 | 8
O=C(CCCCn1c(=O)c2ccccc2n(CC(=O)Nc2ccc(F)cc2)c1=O)NCc1ccco1 | -6 | -2 | . | -20 | 64* | 2
CC1(C)CC(=O)C=C(NCCc2c[nH]c3ccccc23)C1 | . | . | 22 | -25 | -16 | 11
Cn1cnnc1SCC(=O)Nc1nc(-c2ccccc2)cs1 | -2 | -2 | -2 | -5 | -13 | 56*
COC/C=C/C1=CC2=CC(=O)C(C)(OC(=O)c3cnc4ccccc4n3)C(=O)C2=CN1Cc1ccc(OC)cc1 (stereo not drawn) | . | . | 22 | -37 | 1 | 57*
O=C(/C=C/c1ccccc1)N1CCN(CCN2C(=O)c3cccc4cccc(c34)C2=O)CC1 | -21 | -1 | 12 | -4 | -3 | 9
Cc1ccc(C(=O)Nc2nnc(CC(=O)N/N=C/c3ccncc3)s2)cc1 | -5 | -2 | 13 | 17 | -140 | 63*
COc1ccc(CNc2oc(COc3ccc(Cl)cc3)nc2C#N)cc1 | -24 | -1 | . | -11 | 54* | 3
COc1ccccc1C(=O)NC(=S)Nc1cc(C(=O)O)ccc1C | 7 | -2 | 18 | -33 | -31 | 27

Compound activity deposited in PubChem by several laboratories.
